This is an account of results in ChEMBL document CHEMBL5136969, “A niclosamide-tobramycin hybrid adjuvant potentiates cefiderocol against P. aeruginosa” (2021).

For assay [1], the system named is Pseudomonas aeruginosa. The experiment in a line: Potentiation of tobramycin-induced antibiotic activity against Pseudomonas aeruginosa PAO1 assessed as MIC fold reduction at 8 ug/ml after 18 hrs by microbroth dilution method. The format is functional. Particulars: dose 8 µg/ml.
For assay [2], the system named is Acinetobacter baumannii. The assay can be described thus: Potentiation of ceftolozane-induced antibiotic activity against Acinetobacter baumannii ATCC 17978 assessed as MIC fold reduction at 8 ug/ml after 18 hrs by microbroth dilution method. Particulars: dose 8 µg/ml. The format is functional. The essentials:
(§1)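 Adjuvant held at a fixed 8 μg/mL while the antibiotic was 2-fold serially diluted in Mueller-Hinton broth (MHB), per CLSI microbroth dilution. Overnight cultures were adjusted in saline to 0.5 McFarland, then diluted 1:50 in MHB to about 5 × 10^5 CFU/mL final, and incubated 18 h at 37 °C. MIC was the lowest concentration with no visible turbidity, confirmed at 590 nm. Fold potentiation = MIC alone / MIC with adjuvant.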

For assay [3], the system named is Klebsiella pneumoniae. The assay can be described thus: Antibacterial activity against Klebsiella pneumoniae KP116381 assessed as potentiation of cefiderocol antibacterial activity by measuring FIC after 18 hrs by microbroth dilution method. The format is functional. The gist of the method:
(§2)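 Checkerboard in MHB. Cefiderocol was 2-fold serially diluted along one axis and the adjuvant along the other. Inoculum was prepared from 0.5 McFarland saline suspensions diluted 1:50 in MHB, giving about 5 × 10^5 CFU/mL final. Plates ran 18 h at 37 °C, with turbidity confirmed at 590 nm. FIC = combination MIC ÷ MIC alone for each agent, and FIC index = sum of both. Interpretation: ≤0.5 synergy, >0.5–4 additive, >4 antagonism.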

Assay [4] relates to Pseudomonas aeruginosa. The assay can be described thus: Potentiation of ceftazidime-induced antibiotic activity against MDR clinical isolate Pseudomonas aeruginosa PA260 assessed as MIC fold reduction at 8 ug/ml after 18 hrs by microbroth dilution method. The format is functional, organism-based. Particulars: dose 8.0 µg/ml. The essentials: as §1
For the next assay, the system named is Enterobacter cloacae. The experiment in a line: Antibacterial activity against Enterobacter cloacae 121187 assessed as potentiation of cefiderocol antibacterial activity by measuring FIC after 18 hrs by microbroth dilution method. The format is functional. The gist of the method: (§3)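 Checkerboard in Mueller-Hinton broth: cefiderocol 2-fold diluted on one axis, adjuvant 2-fold on the other. Overnight cultures were adjusted to 0.5 McFarland in saline, diluted 1:50 in MHB, and inoculated at about 5 × 10^5 CFU/mL. Incubation was 18 h at 37 °C. Turbidity was read visually and confirmed at 590 nm. FIC index = FIC of antibiotic + FIC of adjuvant; ≤0.5 synergy, >4 antagonism.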

Assay [5] relates to Acinetobacter baumannii. The assay can be described thus: Potentiation of rifampicin-induced antibiotic activity against Acinetobacter baumannii ATCC 17978 assessed as MIC fold reduction at 8 ug/ml after 18 hrs by microbroth dilution method. Format: functional. Particulars: dose 8 µg/ml.
In assay [6] the test system is Escherichia coli. The experiment in a line: Potentiation of moxifloxacin-induced antibiotic activity against Escherichia coli ATCC 25922 assessed as MIC fold reduction at 8 ug/ml after 18 hrs by microbroth dilution method. The format is functional. Particulars: dose 8 µg/ml. The gist of the method:
as §1

Assay [7] deals with Escherichia coli. The assay can be described thus: Potentiation of linezolid-induced antibiotic activity against Escherichia coli ATCC 25922 assessed as MIC fold reduction at 8 ug/ml after 18 hrs by microbroth dilution method. Format: functional. Particulars: dose 8 µg/ml. The essentials: as §1
Assay [8] deals with Staphylococcus epidermidis. The experiment in a line: Antibacterial activity against methicillin-resistant Staphylococcus epidermidis 61589 assessed as reduction in bacterial growth after 18 hrs by microbroth dilution method. The format is functional. The gist of the method:
(§4)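 Broth microdilution per CLSI in Mueller-Hinton broth (MHB). Overnight cultures were adjusted to 0.5 McFarland in saline, diluted 1:50 in MHB, and added at about 5 × 10^5 CFU/mL final to equal volumes of 2-fold serial dilutions of agent. Incubation was 18 h at 37 °C. MIC was the lowest concentration with no visible turbidity, confirmed by absorbance at 590 nm.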

Assay [9] concerns Acinetobacter baumannii. The assay can be described thus: Antibacterial activity against Acinetobacter baumannii ATCC 17978 assessed as reduction in bacterial growth after 18 hrs by microbroth dilution method. Format: functional. The gist of the method: (§5)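 CLSI microbroth dilution in MHB. Overnight cultures were adjusted to 0.5 McFarland in saline, diluted 1:50, and inoculated at about 5 × 10^5 CFU/mL. Agents were 2-fold serially diluted and incubated 18 h at 37 °C. MIC is the lowest concentration without visible turbidity, confirmed by absorbance at 590 nm. Medium with and without cells served as controls.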

Assay [10] deals with Klebsiella pneumoniae. The assay can be described thus: Antibacterial activity against Klebsiella pneumoniae KP113250 assessed as reduction in bacterial growth after 18 hrs by microbroth dilution method. Format: functional. The essentials:
as §5

Assay [11] has as its system Acinetobacter baumannii. The experiment in a line: Potentiation of fosfomycin-induced antibiotic activity against Acinetobacter baumannii ATCC 17978 assessed as MIC fold reduction at 8 ug/ml after 18 hrs by microbroth dilution method. The format is functional. Particulars: dose 8 µg/ml. The essentials:
as §1

Assay [12] concerns Acinetobacter baumannii. The assay can be described thus: Potentiation of colistin-induced antibiotic activity against Acinetobacter baumannii ATCC 17978 assessed as MIC fold reduction at 8 ug/ml after 18 hrs by microbroth dilution method. The format is functional. Particulars: dose 8 µg/ml. The gist of the method: as §1
The test system of assay [13] is Pseudomonas aeruginosa. The experiment in a line: Antibacterial activity against MDR clinical isolate Pseudomonas aeruginosa PA109084 assessed as potentiation of cefiderocol antibacterial activity by measuring FIC index after 18 hrs by microbroth dilution method. The format is functional. The gist of the method: as §2
Assay [14] deals with Pseudomonas aeruginosa. The assay can be described thus: Antibacterial activity against colistin-resistant clinical isolate Pseudomonas aeruginosa PA91433 assessed as potentiation of cefiderocol antibacterial activity by measuring FIC index after 18 hrs by microbroth dilution method. The format is functional. The gist of the method:
(§6)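 Checkerboard in MHB (iron-replete, not iron-depleted CAMHB). Cefiderocol was 2-fold serially diluted along one axis and the adjuvant along the other. Inoculum was 0.5 McFarland diluted 1:50, about 5 × 10^5 CFU/mL final. Incubation was 18 h at 37 °C, with turbidity read visually and confirmed at 590 nm. FIC was the MIC in combination over the MIC alone for each agent, and the FIC index was their sum. Cut-offs were ≤0.5 synergy, >0.5–4 additive, >4 antagonism.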

The test system of assay [15] is Escherichia coli. The assay can be described thus: Potentiation of sulfamethoxazole-induced antibiotic activity against Escherichia coli ATCC 25922 assessed as MIC fold reduction at 8 ug/ml after 18 hrs by microbroth dilution method. Particulars: dose 8 µg/ml. Format: functional.
For assay [16], the system named is Escherichia coli. The experiment in a line: Potentiation of tobramycin-induced antibiotic activity against Escherichia coli ATCC 25922 assessed as MIC fold reduction at 8 ug/ml after 18 hrs by microbroth dilution method. Format: functional. Particulars: dose 8 µg/ml.
Assay [17] relates to Escherichia coli. The assay can be described thus: Antibacterial activity against Escherichia coli 94474 assessed as potentiation of cefiderocol antibacterial activity by measuring FIC after 18 hrs by microbroth dilution method. Format: functional. The gist of the method: as §3
Assay [18] relates to Escherichia coli. The experiment in a line: Potentiation of novobiocin-induced antibiotic activity against Escherichia coli ATCC 25922 assessed as MIC fold reduction at 8 ug/ml after 18 hrs by microbroth dilution method. Format: functional. Particulars: dose 8 µg/ml.
For assay [19], the system named is Pseudomonas aeruginosa. The assay can be described thus: Potentiation of moxifloxacin-induced antibiotic activity against Pseudomonas aeruginosa PAO1 assessed as reduction in microbial growth at 8 ug/ml after 18 hrs by microbroth dilution method relative to control. Particulars: PAO1, 18 h, read-out: GI.
Assay [20] relates to Acinetobacter baumannii. The assay can be described thus: Potentiation of novobiocin-induced antibiotic activity against Acinetobacter baumannii ATCC 17978 assessed as MIC fold reduction at 8 ug/ml after 18 hrs by microbroth dilution method. The format is functional. Particulars: dose 8 µg/ml.
Assay [21] deals with Pseudomonas aeruginosa. The experiment in a line: Antibacterial activity against MDR clinical isolate Pseudomonas aeruginosa PA264 assessed as reduction in bacterial growth after 18 hrs by microbroth dilution method. Format: functional. The essentials: as §4
Assay [22] concerns Pseudomonas aeruginosa. The experiment in a line: Antibacterial activity against colistin-resistant clinical isolate Pseudomonas aeruginosa PA114228 assessed as potentiation of cefiderocol antibacterial activity by measuring FIC index after 18 hrs by microbroth dilution method. The format is functional. The essentials: as §6
Assay [23] concerns Acinetobacter baumannii. The assay can be described thus: Potentiation of linezolid-induced antibiotic activity against Acinetobacter baumannii ATCC 17978 assessed as MIC fold reduction at 8 ug/ml after 18 hrs by microbroth dilution method. The format is functional. Particulars: dose 8 µg/ml. The essentials: as §1

In brackets after ≈: the same amount, converted by molar mass. Activity calls are given as the source filed them.

On to `NC[C@H]1O[C@H](O[C@H]2[C@H](OCCCCc3cn(-c4ccc(NC(=O)c5cc(Cl)ccc5O)cc4)nn3)[C@@H](O[C@H]3O[C@H](CO)[C@@H](O)[C@H](N)[C@H]3O)[C@H](N)C[C@@H]2N)[C@H](N)C[C@@H]1O`, for which the “fold change (FC)” value in the assay with Pseudomonas aeruginosa [1], with Acinetobacter baumannii [2], with Acinetobacter baumannii [5], with Escherichia coli [6], in the assay on Escherichia coli [7] and with Acinetobacter baumannii [11] was 4 each time. In addition, the “fold change (FC)” value with Acinetobacter baumannii [12], in the assay on Escherichia coli [15], in the assay on Escherichia coli [16], in the assay with Escherichia coli [18], in the assay with Acinetobacter baumannii [20] and in the assay on Acinetobacter baumannii [23] was 4 each time. Also, the FIC in the assay with Klebsiella pneumoniae [3] is 0.5; in the assay with Enterobacter cloacae it was 1; in the assay with Pseudomonas aeruginosa [13], 0.004; in the assay on Pseudomonas aeruginosa [14], 0.016; in the assay on Escherichia coli [17], 0.25; in the assay on Pseudomonas aeruginosa [22], 1. In addition, in the assay with Pseudomonas aeruginosa [4], the outcome was Active. Also, the MIC is 128 µg/mL (≈ 153 µM) in assay [8], over 128 µg/mL in the assay with Acinetobacter baumannii [9], over 128 µg/mL in the assay on Klebsiella pneumoniae [10] and over 128 µg/mL in the assay on Pseudomonas aeruginosa [21]. The inhibition of growth at 8 µg/mL in the assay with Pseudomonas aeruginosa [19] is 100%.
